Data as given in ChEMBL document CHEMBL1268901, “Synthesis and in vitro antiviral activities of 3'-fluoro (or chloro) and 2',3'-difluoro 2',3'-dideoxynucleoside analogs against hepatitis B and C viruses” (Bioorg Med Chem, 2010).
Values after ≈ are worked out from the molar mass of the structure shown.

Key:
Hepatitis B virus [1] = assay: Antiviral activity against HBV infected in human HepG2(2.2.15) cells assessed as inhibition of viral replication at 10 ug/ml […] relative to control; format: functional; conditions: HepG2 2.2.15, 48 h
Hepatitis B virus [2] = assay: Antiviral activity against HBV infected in human HepG2(2.2.15) cells assessed as inhibition of viral replication after 2 days; format: functional, organism-based; conditions: HepG2 2.2.15, 48 h
Hepatitis C virus = assay: Antiviral activity against HCV 1a infected in human HuH7 cells assessed as reduction of viral RNA level at 20 ug/ml […] by QRT-PCR analysis; format: functional, Hepacivirus hominis; conditions: subtype 1a, Huh-7
[3] = Cytotoxicity against human HuH7 cells after 2 days by XTT assay; format: cell-based, Huh-7
In short: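 Huh-7 cells seeded at 1 × 10⁵ cells/well, allowed to attach 6–8 h, then medium replaced with compound at 200, 100, 50, 10 and 1 µg/mL; DMSO control. Incubated 2 days at 37 °C, XTT reagent added for 4 h at 37 °C, absorbance read at 450–500 nm; CC50 reported.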

Duck hepatitis B virus [4] = assay: Antiviral activity against DHBV infected in duck hepatocytes assessed as inhibition of viral DNA replication after 15 days; conditions: Hepatocyte, 360 h
Duck hepatitis B virus [5] = assay: Antiviral activity against DHBV infected in duck hepatocytes assessed as inhibition of viral DNA replication at 10 ug/ml after 15 days relative to control; conditions: Hepatocyte, 360 h
Hepatitis B virus [6] = assay: Antiviral activity against HBV infected in human HepG2(2.2.15) cells assessed as inhibition of viral replication at 5 ug/ml […] relative to control; format: functional; conditions: HepG2 2.2.15, 48 h
Duck hepatitis B virus [7] = assay: Antiviral activity against DHBV infected in duck hepatocytes assessed as inhibition of viral DNA replication at 1 ug/ml after 15 days relative to control; conditions: Hepatocyte, 360 h
Duck hepatitis B virus [8] = assay: Antiviral activity against DHBV infected in duck hepatocytes assessed as inhibition of viral DNA replication at 5 ug/ml after 15 days relative to control; conditions: Hepatocyte, 360 h
Hepatitis B virus [9] = assay: Antiviral activity against HBV infected in human HepG2(2.2.15) cells assessed as inhibition of viral replication at 0.5 to 1 ug/ml […] relative to control; format: functional
Duck hepatitis B virus [10] = assay: Antiviral activity against DHBV infected in duck hepatocytes assessed as inhibition of viral DNA replication at 0.5 to 1 ug/ml after 15 days relative to control

Row | Structure (SMILES) | inhibition at 10 µg/mL (Hepatitis B virus [1]) [%] | EC50 (Hepatitis B virus [2]) [µg/mL] | inhibition at 20 µg/mL (Hepatitis C virus) [%] | CC50 at 48 h [3] [µg/mL] | EC50 (Duck hepatitis B virus [4]) [µg/mL] | inhibition at 10 µg/mL (Duck hepatitis B virus [5]) [%] | inhibition at 5 µg/mL (Hepatitis B virus [6]) [%] | inhibition at 1 µg/mL (Duck hepatitis B virus [7]) [%] | inhibition at 5 µg/mL (Duck hepatitis B virus [8]) [%] | inhibition (INH) (Hepatitis B virus [9]) [%] | inhibition (INH) (Duck hepatitis B virus [10]) [%]
1 | O=c1[nH]c(=O)n([C@H]2C[C@@H](Cl)[C@@H](CO)O2)cc1F | 50 | 10 (≈ 37.8 µM) | 30 | > 200 | 10 (≈ 37.8 µM) | 50 |  |  |  |  | 
2 | Cc1cn([C@H]2C[C@H](Cl)[C@@H](CO)O2)c(=O)[nH]c1=O | 56 | 10 (≈ 38.4 µM) | 0 | > 200 | 10 (≈ 38.4 µM) | 55 |  |  |  |  | 
3 | O=c1[nH]c(=O)n([C@H]2C[C@H](Cl)[C@@H](CO)O2)cc1F | 0 |  | 0 | > 200 |  | 0 |  |  |  |  | 
4 | O=c1[nH]c(=O)n([C@H]2C[C@H](F)[C@@H](CO)O2)cc1F | 0 |  | 28 | > 100 |  | 0 |  |  |  |  | 
5 | O=c1[nH]c(=S)ccn1[C@H]1C[C@H](F)[C@@H](CO)O1 | 20 |  | 0 | > 100 |  | 25 |  |  |  |  | 
6 | O=c1[nH]c(=O)n([C@H]2C[C@H](F)[C@@H](CO)O2)cc1C(F)(F)F | 20 |  | 25 | > 100 |  | 20 |  |  |  |  | 
7 | CCc1cn([C@H]2C[C@H](F)[C@@H](CO)O2)c(=O)[nH]c1=O | 0 |  | 0 | > 200 |  | 0 |  |  |  |  | 
8 | O=c1[nH]c(=O)n([C@H]2C[C@H](F)[C@@H](CO)O2)cc1CO | 58 | 5 (≈ 19.2 µM) | 30 | > 200 | 1 (≈ 3.84 µM) | 75 | 50 | 50 |  |  | 
9 | O=c1[nH]c(=O)n([C@H]2C[C@H](F)[C@@H](CO)O2)cc1O | 0 |  | 0 | > 100 |  | 0 |  |  |  |  | 
10 | O=c1[nH]c(=S)c(F)cn1[C@H]1C[C@H](F)[C@@H](CO)O1 | 0 |  | 0 | > 100 |  | 0 |  |  |  |  | 
11 | O=c1ccn([C@@H]2O[C@H](CO)[C@@H](F)[C@H]2F)c(=O)[nH]1 | 0 |  | 0 | > 200 |  | 0 |  |  |  |  | 
12 | Cc1cn([C@@H]2O[C@H](CO)[C@@H](F)[C@H]2F)c(=O)[nH]c1=O | 0 |  | 0 | > 100 |  | 0 |  |  |  |  | 
13 | O=c1[nH]c(=O)n([C@H]2C[C@H](F)[C@@H](CO)O2)cc1I | 60 | 5 (≈ 14 µM) | 40 | < 100 | 5 (≈ 14 µM) | 63 | 50 |  | 50 |  | 
14 | Nc1ccn([C@@H]2CS[C@H](CO)O2)c(=O)n1 [LAMIVUDINE] |  |  |  |  | 0.05 (≈ 0.218 µM) |  |  |  |  | 88 | 96
15 | NC(=O)c1ncn([C@@H]2O[C@H](CO)[C@@H](O)[C@H]2O)n1 [RIBAVIRIN] |  |  | 50 |  |  |  |  |  |  |  | 
